Measured values: ChEMBL document CHEMBL1127060 (1993)
Where “and” joins values, the source holds several entries; their conditions need not be identical. Equal values may be shown once. Calls of active or inactive are those of the source. The calls are words filed in the database; no cut-off is given here.

Columns and labels:
[1] = Agonism at turkey erythrocyte P2Y receptor.; assay type: functional, Meleagris gallopavo
In short: (§1)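 Turkey erythrocytes labeled 18–24 h at 37 °C with 2-[3H]myo-inositol in inositol-free DMEM; ghosts made by hypotonic lysis (5 mM Na phosphate pH 7.4, 5 mM MgCl2, 1 mM EGTA). PLC assay: ~175 μg protein ghosts, 1 μM GTPγS, Hepes pH 7.0 medium with 424 μM CaCl2, 2 mM EGTA; 5 min, 30 °C; total [3H]inositol phosphates by anion exchange; K0.5 averaged from 3–8 curves.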

[2] = organism: Oryctolagus cuniculus; assay: Tested for relaxation of carbachol-contracted rabbit mesenteric artery at 37 degree C; More potent than or equal to 2MeSATP; assay type: functional
[3] = organism: Cavia porcellus; assay: Tested for contraction of guinea pig isolated urinary bladder detrusor muscle at 37 degree C; Not active; assay type: functional; conditions: Muscle tissue
[4] = organism: Cavia porcellus; assay: Tested for contraction of guinea pig vas deferens at 37 degree C; Not active; assay type: functional
[5] = organism: Oryctolagus cuniculus; assay: Tested for relaxation of carbachol-contracted rabbit aorta at 37 degree C; Significantly more potent than 2MeSATP; assay type: functional
[6] = organism: Oryctolagus cuniculus; assay: Tested for contraction of rabbit saphenous artery produced by 1 uM alpha,beta-MeATP at 37 degree C; Not active; assay type: functional
[7] = organism: Cavia porcellus; assay: Tested for relaxation of carbachol-contracted guinea pig taenia coli at 37 degree C; Potency equal to ATP; assay type: functional
[8] = organism: Oryctolagus cuniculus; assay: Tested for relaxation of carbachol-contracted rabbit mesenteric artery at 37 degree C; Potency equal to 2MeSATP; assay type: functional
[9] = organism: Oryctolagus cuniculus; assay: Tested for relaxation of carbachol-contracted rabbit aorta at 37 degree C; More potent or equal to 2MeSATP; assay type: functional
[10] = organism: Cavia porcellus; assay: Tested for contraction of guinea pig vas deferens at 37 degree C; Potency equal to ATP; assay type: functional
[11] = organism: Cavia porcellus; assay: Tested for contraction of guinea pig isolated urinary bladder detrusor muscle at 37 degree C; Potency equal to ATP; assay type: functional; conditions: Muscle tissue
[12] = organism: Cavia porcellus; assay: Tested for relaxation of carbachol-contracted guinea pig taenia coli at 37 degree C; Significantly more potent than ATP; assay type: functional
[13] = organism: Cavia porcellus; assay: Tested for contraction of guinea pig isolated urinary bladder detrusor muscle at 37 degree C; More potent than or equal to ATP; assay type: functional; conditions: Muscle tissue
[14] = organism: Oryctolagus cuniculus; assay: Tested for relaxation of carbachol-contracted rabbit mesenteric artery at 37 degree C; Significantly more potent than 2MeSATP; assay type: functional
[15] = organism: Cavia porcellus; assay: Tested for relaxation of carbachol-contracted guinea pig taenia coli at 37 degree C; More potent than or equal to ATP; assay type: functional
[16] = organism: Oryctolagus cuniculus; assay: Tested for contraction of rabbit saphenous artery produced by 1 uM alpha,beta-MeATP at 37 degree C; assay type: functional
[17] = organism: Cavia porcellus; assay: Tested for contraction of guinea pig isolated urinary bladder detrusor muscle at 37 degree C; Less potent than or equal to ATP; assay type: functional; conditions: Muscle tissue
[18] = tested on: Meleagris gallopavo; assay: Induction of inositol phosphate in turkey erythrocyte membranes at 100 uM; Inactive; assay type: functional, cell membranes; in short: as §1
[19] = organism: Cavia porcellus; assay: Tested for relaxation of carbachol-contracted guinea pig taenia coli at 37 degree C; Significantly less potent than ATP; assay type: functional
[20] = tested on: Meleagris gallopavo; assay: Tested for stimulation of production of inositol phosphate in turkey erythrocyte membrane; Not active; assay type: functional; in short: as §1
[21] = tested on: Meleagris gallopavo; assay: Stimulating production of inositol phosphate in turkey erythrocyte membranes at a concentration of 100 uM; Inactive; assay type: functional, cell membranes; in short: as §1
[22] = organism: Cavia porcellus; assay: Tested for relaxation of carbachol-contracted guinea pig taenia coli at 37 degree C; Less potent than or equal to ATP; assay type: functional
[23] = organism: Cavia porcellus; assay: Tested for relaxation of carbachol-contracted guinea pig taenia coli at 37 degree C; assay type: functional
In short: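 Carbachol-precontracted guinea pig taenia coli segments in 37 °C organ baths with oxygenated Krebs solution. Tension changes were recorded in response to increasing nucleotide concentrations. At least two determinations. Responses were expressed as % relaxation of the carbachol-induced contraction and reported as pD2. ATP was tested on every preparation.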

[24] = organism: Oryctolagus cuniculus; assay: Tested for contraction of rabbit saphenous artery produced by 1 uM alpha,beta-MeATP at 37 degree C; Potency equal to ATP; assay type: functional
[25] = organism: Oryctolagus cuniculus; assay: Tested for relaxation of carbachol-contracted rabbit aorta at 37 degree C; Potency equal to 2MeSATP; assay type: functional
[26] = organism: Oryctolagus cuniculus; assay: Tested for relaxation of carbachol-contracted rabbit aorta at 37 degree C; More potent than or equal to 2MeSATP; assay type: functional
[27] = organism: Cavia porcellus; assay: Tested for contraction of guinea pig vas deferens at 37 degree C; More potent than or equal to ATP; assay type: functional

SMILES	K 0.5 [1] [nM]	Relative activity [2]	Relative activity [4]	Relative activity [6]	Relative activity [10]	Relative activity [11]	Relative activity [12]	also measured
NCCCCCCCSc1nc(N)c2ncn(C3O[C@H](COP(=O)(O)OP(=O)(O)OP(=O)(O)O)[C@@H](O)[C@H]3O)c2n1 (stereo not given in full)	72.8	–	–	–	–	–	–	–
C=CCCCCSc1nc(N)c2ncn(C3O[C@H](COP(=O)(O)O)[C@@H](O)[C@H]3O)c2n1 (stereo not given in full)	328	6.3	inactive	inactive	–	–	–	Relative activity [3]: inactive; Relative activity [5]: 7; Relative activity [7]: 5
Nc1nc(Cl)nc2c1ncn2[C@@H]1O[C@H](COP(=O)(O)OP(=O)(O)OP(=O)(O)O)[C@@H](O)[C@H]1O	72	–	–	inactive	Active	Active	7.2	Relative activity [8]: 6.2; Relative activity [9]: 5.8
C=CCCCCSc1nc(N)c2ncn(C3O[C@H](COP(=O)(O)OP(=O)(O)OP(=O)(O)O)[C@@H](O)[C@H]3O)c2n1 (stereo not given in full)	10	–	–	inactive	Active	–	7.9	Relative activity [13]: Active; Relative activity [14]: 7
C=CCCCCSc1nc(NC)c2ncn(C3O[C@H](COP(=O)(O)OP(=O)(O)OP(=O)(O)O)[C@@H](O)[C@H]3O)c2n1 (stereo not given in full)	26	5.6 and 6	inactive	–	–	–	–	Relative activity [15]: 7.2; Relative activity [16]: 1.5%; Relative activity [17]: Partially active
Nc1nc(SCCc2ccc([N+](=O)[O-])cc2)nc2c1ncn2C1O[C@H](CO)[C@@H](O)[C@H]1O (stereo not given in full)	–	–	–	–	–	–	–	Activity [18]: inactive
CSc1nc(N)c2ncn([C@@H]3O[C@H](COP(=O)(O)OP(=O)(O)OP(=O)(O)O)[C@@H](O)[C@H]3O)c2n1	8	–	–	inactive	Active	Active	8	Relative activity [5]: 6.8; Relative activity [14]: 6.5
Nc1ncnc2c1ncn2[C@@H]1O[C@H](CO)[C@@H](O)[C@H]1O [ADENOSINE]	–	5.7	inactive	inactive	–	–	–	Relative activity [19]: 3.9; Relative activity [8]: 6; Relative activity [3]: inactive; K 0.5 [20]: inactive
C=CCCCCSc1nc(N)c2ncn(C3O[C@H](CO)[C@@H](O)[C@H]3O)c2n1 (stereo not given in full)	–	–	–	–	–	–	–	Activity [21]: inactive
N#CCCCCCCSc1nc(N)c2ncn(C3O[C@H](COP(=O)(O)O)[C@@H](O)[C@H]3O)c2n1 (stereo not given in full)	37000	6.2	inactive	–	–	–	–	Relative activity [3]: inactive; Relative activity [16]: 4.5%; Relative activity [22]: 4.4
C=CCCCCSc1nc(N)c2ncn(C3O[C@H](COP(=O)(O)OP(=O)(O)O)[C@@H](O)[C@H]3O)c2n1 (stereo not given in full)	4	–	–	–	–	–	8.1	–
Nc1ncnc2c1ncn2[C@@H]1O[C@H](COP(=O)(O)OP(=O)(O)OP(=O)(O)O)[C@@H](O)[C@H]1O [ADENOSINE TRIPHOSPHATE]	2800	–	–	–	3.5	Active	–	Relative activity [8]: 6; Relative activity [23]: 6.2; Relative activity [24]: Active; Relative activity [25]: 4.5
Nc1nc(SC2CCCCC2)nc2c1ncn2C1O[C@H](COP(=O)(O)OP(=O)(O)OP(=O)(O)O)[C@@H](O)[C@H]1O (stereo not given in full)	24	5.9	–	inactive	–	Active	8	Relative activity [26]: 6.3; Relative activity [27]: Active
